{"data": "Results collected from several papers"}
{"SMILES": "CC(=O)c1ccc(Oc2ccc(C(=O)C(Cl)Cl)cc2[N+](=O)[O-])cc1", "target or system": "NCI-H1299", "test": "cell growth or viability, MTT", "setting": "2.5 µM", "measurement": "inhibition", "value": "92.2%"}
{"SMILES": "CN(C)c1ccc(-c2c(C(N)=S)c(N)n(N)c(=O)c2C#N)cc1", "target or system": "Enterobacter cloacae", "test": "microbial growth, well diffusion", "system": "ATCC23355", "setting": "500 µg/mL", "measurement": "inhibition zone", "value": "14 mm"}
{"SMILES": "C=CC(=O)NC1CCN(c2ncc3ncnc(Nc4ccc(Oc5ccc6c(c5)ncn6C)c(C)c4)c3n2)CC1", "target or system": "NCI-H1437", "test": "cell growth or viability", "measurement": "EC50", "value": "4990 nM"}
{"SMILES": "CN(Cc1ccc(C(C)(C)C)cc1)Cc1cccc2ccccc12", "target or system": "Trichophyton mentagrophytes", "test": "microbial growth, disc diffusion", "system": "ATCC18748", "setting": "0.256 µg/mL, 72 h", "measurement": "inhibition zone", "value": "≥ 55 mm"}
{"SMILES": "Cn1cc2c3c1C(=O)C(NCCc1ccc(O)cc1)=CC3=NCC2", "target or system": "Babesia divergens", "test": "parasite growth, SYBR Green", "setting": "60 h, blood stage", "measurement": "IC50", "value": "1000 nM"}
{"SMILES": "CN(Cc1ccc(C2(C(F)(F)F)CC2)cc1)Cc1cccc2ccccc12.Cl", "target or system": "Trichophyton mentagrophytes", "test": "microbial killing, broth dilution", "system": "ATCC18748", "setting": "72 h", "measurement": "MFC", "value": "8000 µg/mL"}
{"SMILES": "O=C(c1ccccc1)c1ccc(Oc2ccc(C(=O)C(Cl)Cl)cc2[N+](=O)[O-])cc1", "target or system": "NCI-H1299", "test": "cell growth or viability, MTT", "setting": "2.5 µM", "measurement": "inhibition", "value": "85.3%"}
{"SMILES": "Cc1ccc(-c2cc(C(F)(F)F)nn2-c2ccc(S(N)(=O)=O)cc2)cc1", "target or system": "RAW264.7", "test": "NO release, inhibitor, Griess", "setting": "10 µM, LPS-stimulated", "measurement": "inhibition", "value": "35.2%"}
{"SMILES": "COc1cccc2c1C(=O)c1c(O)c3c(c(O)c1C2=O)C[C@@](O)(C(=O)CO)C[C@@H]3O[C@H]1C[C@H](N)[C@H](O)[C@H](C)O1", "target or system": "NCI-H1299", "test": "cell growth or viability, MTT", "setting": "2.5 µM", "measurement": "inhibition", "value": "95.7%"}
{"SMILES": "C#CCOc1ccc(/C=C/c2cc(OC)cc(OC)c2-c2cnnn2C(=O)NCCC)cc1", "target or system": "RAW264.7", "test": "NO release, inhibitor, Griess", "setting": "10 µM, LPS-stimulated", "measurement": "inhibition", "value": "94.2%"}
{"SMILES": "CC(=O)OCCCOc1ccc(C(=O)C(Cl)Cl)cc1[N+](=O)[O-]", "target or system": "NCI-H1299", "test": "cell growth or viability, MTT", "setting": "2.5 µM", "measurement": "inhibition", "value": "60.3%"}
{"SMILES": "C#CCOc1ccc(/C=C/c2cc(OC)cc(OC)c2-c2cnnn2C(=O)NCCc2ccccc2)cc1", "target or system": "RAW264.7", "test": "NO release, inhibitor, Griess", "setting": "10 µM, LPS-stimulated", "measurement": "inhibition", "value": "50.4%"}
